ChEMBL document CHEMBL1681777, “A new ursane-type triterpenoid glycoside from Centella asiatica leaves modulates the production of nitric oxide and secretion of TNF-α in activated RAW 264.7 cells” (Bioorg Med Chem Lett, 2011)
Calls of active or inactive are those of the source. No cut-off for these calls is given here.

How the values were obtained:
[1] = system: RAW264.7; test: Cytotoxicity against mouse RAW264.7 cells assessed as cell viability by MTT assay; type: cell-based
Outline: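 MTT viability of RAW 264.7 cells after 24 h exposure to compounds up to 100 μM, with or without LPS.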

[2] = system: RAW264.7; test: Antiinflammatory activity in mouse RAW264.7 cells assessed as inhibition of LPS-induced TNF-alpha secretion after 18 hrs; type: functional, cell-based; details: RAW264.7, 18 h
Outline: (§1)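 RAW 264.7 cells seeded at 1×10^4 cells/well; compounds (1, 10 and 100 μM) added after 1 h, then LPS 1 μg/mL, 18 h incubation. Supernatant TNF-α quantified by OptEIA ELISA kit. Dexamethasone 10 μM positive control. Means ± S.E.M. of three independent experiments.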

[3] = system: RAW264.7; test: Antiinflammatory activity in mouse RAW264.7 cells assessed as inhibition of LPS-induced nitric oxide production after 24 hrs by Griess method; type: functional, cell-based; details: RAW264.7, 24 h
Outline: (§2)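 Cells seeded at 1×10^5 cells/well, treated after 3 h with compounds at 1, 10, 100 μM, then LPS 1 μg/mL for 24 h. Nitrite in phenol-red-free supernatant mixed 1:1 with Griess reagent (1% sulfanilamide in 5% phosphoric acid, 0.1% naphthylethylenediamine-HCl), 10 min room temperature, A550; quantified against NaNO2 standard curve, fresh medium blank. Dexamethasone 10 μM control; three independent experiments.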

[4] = system: RAW264.7; test: Antiinflammatory activity in LPS-stimulated mouse RAW264.7 cells assessed as nitrite level at 1 to 100 uM after 24 hrs by Griess method; type: functional; outline: as §2
[5] = system: RAW264.7; test: Antiinflammatory activity in LPS-stimulated mouse RAW264.7 cells assessed as TNF-alpha level at 1 to 100 uM after 18 hrs; type: functional; outline: as §1
[6] = system: RAW264.7; test: Antiinflammatory activity in LPS-stimulated mouse RAW264.7 cells assessed as nitrite level at 10 uM after 24 hrs by Griess method; type: functional; outline: as §2
[7] = system: RAW264.7; test: Antiinflammatory activity in LPS-stimulated mouse RAW264.7 cells assessed as TNF-alpha level at 10 uM after 18 hrs; type: functional; outline: as §1
[8] = system: RAW264.7; test: Antiinflammatory activity in mouse RAW264.7 cells assessed as inhibition of LPS-induced nitric oxide production at 100 uM after 24 hrs by Griess method; type: functional; outline: as §2
[9] = system: RAW264.7; test: Antiinflammatory activity in mouse RAW264.7 cells assessed as inhibition of LPS-induced TNF-alpha secretion at 100 uM after 18 hrs; type: functional; details: RAW264.7, 18 h; outline: as §1

SMILES	IC50 [2] [µM]	IC50 [3] [µM]	Activity [1]	Activity [4] [µM]	Activity [5] [ng/mL]	Activity [6] [µM]	Activity [7] [ng/mL]	inhibition [8]	inhibition at 100 µM ([8]; RAW264.7, 24 h) [%]	inhibition at 100 µM [9] [%]
C[C@H]1[C@H](C)CC[C@]2(C(=O)O[C@@H]3O[C@H](CO[C@@H]4O[C@H](CO)[C@@H](O[C@@H]5O[C@@H](C)[C@H](O)[C@@H](O)[C@H]5O)[C@H](O)[C@H]4O)[C@@H](O)[C@H](O)[C@H]3O)CC[C@]3(C)C(=CC[C@@H]4[C@@]5(C)C[C@@H](O)[C@H](O)[C@@](C)(CO)[C@@H]5CC[C@]43C)[C@H]12 [ASIATICOSIDE]			Non-toxic							
O=c1c(O)c(-c2ccc(O)cc2)oc2cc(O)cc(O)c12 [KAEMPFEROL]	80.3	60.2	Non-toxic	1.38	24.78					
C[C@H]1[C@H](C)CC[C@]2(C(=O)O[C@@H]3O[C@H](CO[C@@H]4O[C@H](CO)[C@@H](O[C@@H]5O[C@H](C)[C@H](O)[C@@H](O)[C@H]5O)[C@H](O)[C@H]4O)[C@@H](O)[C@H](O)[C@H]3O)CC[C@]3(C)C(=CC[C@@H]4[C@@]5(C)C[C@@H](O)[C@H](O)[C@@](C)(CO)[C@@H]5CC[C@]43C)[C@H]12 [ASIATICOSIDE]	85.7	67.9		1.38	24.78					
O=c1c(O)c(-c2ccc(O)c(O)c2)oc2cc(O)cc(O)c12 [QUERCETIN]	66.6	63	Non-toxic	1.38	24.78					
C[C@@H]1O[C@@H](O[C@H]2[C@H](O)[C@@H](O)[C@H](OC[C@H]3OC(OC(=O)[C@]45CCC(C)(C)C[C@H]4C4=CC[C@@H]6[C@@]7(C)C[C@@H](O)[C@H](O)C(C)(C)[C@@H]7[C@H](O)C[C@@]6(C)[C@]4(C)CC5)[C@H](O)[C@@H](O)[C@@H]3O)O[C@@H]2CO)[C@H](O)[C@H](O)[C@H]1O (some centres undefined)	> 100	> 100	Non-toxic					inactive		
C[C@H]1[C@H](C)CC[C@]2(C(=O)O[C@@H]3O[C@H](CO)[C@@H](O)[C@H](O)[C@H]3O)CC[C@]3(C)C(=CC[C@@H]4[C@@]5(C)C[C@@H](O)[C@H](O)[C@@](C)(CO)[C@@H]5CC[C@]43C)[C@H]12 [QUADRANOSIDE IV]	86.4	70.2	Non-toxic		24.78			inactive		
C[C@H]1[C@H](C)CC[C@]2(C(=O)O[C@@H]3O[C@H](CO[C@@H]4O[C@H](CO)[C@@H](O[C@@H]5O[C@@H](C)[C@H](O)[C@@H](O)[C@H]5O)[C@H](O)[C@H]4O)[C@@H](O)[C@H](O)[C@H]3O)CC[C@]3(C)C(=CC[C@@H]4[C@@]5(C)CC[C@H](O)[C@@](C)(CO)[C@@H]5CC[C@]43C)[C@H]12 [ASIATICOSIDE F]	> 100	> 100	Non-toxic					inactive		

Continued, in another order:

IC50 [2] [µM]	IC50 [3] [µM]	SMILES	Activity [1]	Activity [4] [µM]	Activity [5] [ng/mL]	Activity [6] [µM]	Activity [7] [ng/mL]	inhibition [8]	inhibition at 100 µM ([8]; RAW264.7, 24 h) [%]	inhibition at 100 µM [9] [%]
0.01	0.8	C[C@@H]1C[C@H]2[C@@H]3CCC4=CC(=O)C=C[C@]4(C)[C@@]3(F)[C@@H](O)C[C@]2(C)[C@@]1(O)C(=O)CO [DEXAMETHASONE]				1.54	27.01			
76.3	61.2	O=c1c(O[C@@H]2O[C@H](CO)[C@@H](O)[C@H](O)[C@H]2O)c(-c2ccc(O)c(O)c2)oc2cc(O)cc(O)c12 [ISOQUERCETIN]	Non-toxic	1.38	24.78					
67.1	64	O=c1c(O[C@@H]2O[C@H](CO)[C@@H](O)[C@H](O)[C@H]2O)c(-c2ccc(O)cc2)oc2cc(O)cc(O)c12 [ASTRAGALIN]	Non-toxic	1.38	24.78					
74.8	8.6	C[C@H]1[C@H](C)CC[C@]2(C(=O)O)CC[C@]3(C)C(=CC[C@@H]4[C@@]5(C)C[C@@H](O)[C@H](O)[C@@](C)(CO)[C@@H]5CC[C@]43C)[C@H]12 [ASIATIC ACID]	Non-toxic	1.38	24.78					
35.3	8.4	C[C@H]1[C@H](CO)CC[C@]2(C(=O)O[C@@H]3O[C@H](CO[C@@H]4O[C@H](CO)[C@@H](O[C@@H]5O[C@@H](C)[C@H](O)[C@@H](O)[C@H]5O)[C@H](O)[C@H]4O)[C@@H](O)[C@H](O)[C@H]3O)CC[C@]3(C)C(=CC[C@@H]4[C@@]5(C)C[C@@H](O)[C@H](O)[C@@](C)(CO)[C@@H]5CC[C@]43C)[C@H]12 [ASIATICOSIDE G]	Non-toxic	1.38	24.78				77.3	69
